The source made the active and inactive calls. The rule behind the calls is not given here. Where a SMILES comes first, the peptide text is derived from it. The star is where a group is joined. Oleoyl = CCCCCCCC/C=C\CCCCCCCC(=O)*
Legend:
C2C12 = test: Uncoupling activity in mouse C2C12 cells assessed as induction of SLC25-mediated mitochondrial respiration at 50 uM mixed for 2 mins measured after 2 mins post mixing relative to basal oligomycin-treated respiration; format: cell-based
Method in brief: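 C2C12 cells seeded 35,000/well, assayed next day in Seahorse XF24 respiration buffer (DMEM, pyruvate, 20 mM glucose) after 1 h CO2-free. Sequential injections: oligomycin 1 μM, compound 50 μM, FCCP 0.2 μM, rotenone 3 μM final; cycles of 2 min mix, 2 min measure. Cycle 6 set to 100%; maximal respiration over cycles 7–15 reported. n=3–6.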

[1] = molecular target: T1, N-fatty-acyl-amino acid synthase/hydrolase PM20D1 (Mus musculus, UniProt Q8C165); test: Metabolic stability assessed as recombinant mouse 6xHis/FLAG-tagged PM20D1-mediated hydrolysis by measuring parent compound remaining at 100 nmol after 1 hr by LC-MS method; format: ADME; conditions: in the assay text read “at 10 nmol” for “at 100 nmol”
T1 sequence (Q8C165 whole entry): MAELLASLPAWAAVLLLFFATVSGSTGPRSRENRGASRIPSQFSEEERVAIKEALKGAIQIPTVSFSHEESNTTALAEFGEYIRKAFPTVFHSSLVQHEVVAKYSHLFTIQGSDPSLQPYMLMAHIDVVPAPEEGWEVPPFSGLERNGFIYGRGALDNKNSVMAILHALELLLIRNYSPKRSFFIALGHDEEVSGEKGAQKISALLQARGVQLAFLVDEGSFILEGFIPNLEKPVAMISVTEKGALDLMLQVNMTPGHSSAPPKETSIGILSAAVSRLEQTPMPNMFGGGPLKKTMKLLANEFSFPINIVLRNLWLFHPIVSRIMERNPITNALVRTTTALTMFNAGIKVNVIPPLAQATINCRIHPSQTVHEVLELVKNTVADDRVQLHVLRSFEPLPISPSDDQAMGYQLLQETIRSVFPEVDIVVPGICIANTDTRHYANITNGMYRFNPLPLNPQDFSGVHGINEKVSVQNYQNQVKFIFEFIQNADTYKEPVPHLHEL
Method in brief: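 Murine PM20D1–6xHis-Flag expressed transiently in 293T cells, Flag-M2 purified from serum-free conditioned medium. 10 nmol compound in 100 μl PBS (100 μM) with enzyme or PBS, 1 h at 37 °C; quenched in chloroform:methanol with d31-palmitate internal standard; intact substrate and released fatty acid quantified by LC-MS. Means ± SEM, n=3.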

[2] = Half life in mouse liver microsomes at 1 uM after 60 mins in presence of NADPH by LC-MS/MS analysis; format: ADME, microsome
Method in brief: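 Test compound at 1 μM with 1 mg/mL mouse liver microsomes in 100 mM KPi pH 7.4, 37C with shaking; started with NADPH (1 mM final), -NADPH controls included. Samples at 0, 5, 10, 20, 40, 60 min quenched in 5X acetonitrile, filtered, LC-MS/MS; data log transformed to half-life.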

Mus musculus [3] = test: Anti-obesity activity against DIO mouse assessed as blood glucose levels at 25 mg/kg, ip administered daily for 7 consecutive days measured after 2 hrs post last dose (reference value: 204 +/- 7 mg/dl); format: functional
Mus musculus [4] = test: Anti-obesity activity against ip dosed DIO mouse assessed as reduction in body weight gain administered daily for 7 consecutive days; format: functional, organism-based
Mus musculus [5] = test: Anti-obesity activity against DIO mouse assessed as reduction in food intake at 25 mg/kg, ip administered daily for 7 consecutive days; format: functional, organism-based
Mus musculus [6] = test: Anti-obesity activity against DIO mouse assessed as reduction in body weight gain by measuring net weight change at 5 mg/kg, ip administered daily for 7 consecutive days (reference value: 1.1 +/- 0.1 g); format: functional, organism-based
Mus musculus [7] = test: Anti-obesity activity against DIO mouse assessed as reduction in body weight gain by measuring net weight change at 10 mg/kg, ip administered daily for 7 consecutive days (reference value: 1.1 +/- 0.1 g); format: functional
Mus musculus [8] = test: Anti-obesity activity against DIO mouse assessed as reduction in body weight gain by measuring net weight change at 25 mg/kg, ip administered daily for 7 consecutive days (reference value: 1.1 +/- 0.1 g); format: functional

Row | SMILES | Emax (C2C12) [%] | other results
1 | CCCCCCCCCCCCCCCC(=O)N[C@@H](Cc1ccccc1)C(=O)O | 180 | 
2 | CCCCCCCC/C=C\CCCCCCCC(=O)N[C@@H](CCC(=O)O)C(=O)O | 106 | 
3 | CCCCCCCC/C=C\CCCCCCCC(=O)N[C@@H](CCC(N)=O)C(=O)O | 164 | 
4 | CCCCCCCC/C=C\CCCCCCCC(=O)N1Cc2ccccc2[C@@H]1C(=O)O | 190 | Stability [1]: Stable; half-life at 1 µM [2]: 1.07 h
5 | CCC/C=C\C/C=C\C/C=C\CCCCCCC(=O)N[C@@H](Cc1ccccc1)C(=O)O | 109 | 
6 | CCCCCCCC/C=C\CCCCCCCC(=O)NCCc1ccccc1 | 104 | 
7 | CCCCCCCC/C=C\CCCCCCCC(=O)N1CCC[C@H]1C(=O)O | 182 | 
8 | CC/C=C\C/C=C\C/C=C\C/C=C\C/C=C\CCCC(=O)N[C@@H](Cc1ccccc1)C(=O)O | 259 | 
9 | CCCCCCCC/C=C\CCCCCCCC(=O)N1Cc2ccccc2C[C@H]1C(=O)O | 187 | 
10 | CCCCCCCCCCCCCCCCCCCC(=O)N[C@@H](Cc1ccccc1)C(=O)O | 95 | 
11 | CCCCCCCC/C=C\CCCCCCCC(=O)N[C@@H](Cc1ccccc1)C(=O)O | 161 | 
12 | CCCCC/C=C\C/C=C\C/C=C\C/C=C\CCCC(=O)N[C@@H](Cc1ccccc1)C(=O)O | 200 | 
13 | CCCCCCCC/C=C\CCCCCCCC(=O)N[C@@H](Cc1c[nH]c2ccccc12)C(=O)O | 147 | 
14 | CCCCCCCC/C=C\CCCCCCCC(=O)N1Cc2ccccc2[C@H]1C(=O)O | 240 | Stability [1]: Stable; half-life at 1 µM [2]: 1.07 h
15 | CCCCCCCC/C=C\CCCCCCCC(=O)N1CCc2ccccc2C1C(=O)O (stereo not drawn) | 216 | 
16 | CCCCCCCC/C=C\CCCCCCCC(=O)N[C@@H](CC(C)C)C(=O)O | 178 | half-life at 1 µM [2]: 0.133 h
17 | CCCCCCCC/C=C\CCCCCCCC(=O)NCC(=O)NCC(=O)O (Oleoyl-Gly-Gly-OH) | 206 | 
18 | CCCCCCCC/C=C\CCCCCCCC(=O)N1CCCC[C@H]1C(=O)O | 174 | 

Row | SMILES | Emax (C2C12) [%] | other results
19 | CCCCCCCC/C=C\CCCCCCCCCC(=O)N[C@@H](Cc1ccccc1)C(=O)O | 103 | 
20 | CCCCCCCC/C=C\CCCCCCCC(=O)N[C@H](C(=O)O)[C@@H](C)CC | 167 | half-life at 1 µM [2]: 0.133 h
21 | CCCCCCCC/C=C\CCCCCCCCNC(=O)N[C@@H](Cc1ccccc1)C(=O)O | 97 | 
22 | CCCCCCCCCCCCCCCCCCCCCC(=O)N[C@@H](Cc1ccccc1)C(=O)O | 100 | 
23 | CCCCCC/C=C\CCCCCCCCCC(=O)N[C@@H](Cc1ccccc1)C(=O)O | 115 | 
24 | CCCCCCCC/C=C\CCCCCCCC(=O)N[C@H](Cc1ccccc1)C(=O)O | 173 | 
25 | CCCCCCCC/C=C\CCCCCCCC(=O)N1c2ccccc2C[C@H]1C(=O)O | 146 | 
26 | CCCCCCCCCCC/C=C\CCCCC(=O)N[C@@H](Cc1ccccc1)C(=O)O | 110 | 
27 | CCCCCCCC/C=C\CCCCCCCC(=O)N[C@@H](Cc1ccc(O)cc1)C(=O)O | 105 | half-life at 1 µM [2]: 0.133 h
28 | CCCCCCCCCCCC(=O)N[C@@H](Cc1ccccc1)C(=O)O | 96 | 
29 | CCCCCCCC/C=C/CCCCCCCC(=O)N[C@@H](Cc1ccccc1)C(=O)O | 107 | 
30 | CCCCCCCCCCCCCCCCCC(=O)N[C@@H](Cc1ccccc1)C(=O)O | 148 | 
31 | CCCCCCCC/C=C\CCCCCCCCNC(=O)NCC(=O)O | 104 | 
32 | CCCCC/C=C\C/C=C\CCCCCCCC(=O)N1Cc2ccccc2[C@H]1C(=O)O | 185 | Stability [1]: Stable; half-life at 1 µM [2]: 1.07 h
33 | CCCCCCCC/C=C\CCCCCCCC(=O)NCCC(=O)O | 185 | 
34 | CC/C=C\C/C=C\C/C=C\C/C=C\C/C=C\C/C=C\CCC(=O)N[C@@H](Cc1ccccc1)C(=O)O | 166 | 
35 | CCCCC/C=C\C/C=C\CCCCCCCC(=O)N1Cc2ccccc2[C@@H]1C(=O)O | 190 | Stability [1]: Stable; Activity (Mus musculus [3]): 172 mg/dL; Activity (Mus musculus [4]): Dose-dependent effect; Activity (Mus musculus [5]): inactive; half-life at 1 µM [2]: 1.07 h; Activity (Mus musculus [6]): inactive; Activity (Mus musculus [7]): 0.2 g; Activity (Mus musculus [8]): -1.2 g
36 | CCCCC/C=C\C/C=C\CCCCCCCC(=O)N[C@@H](Cc1ccccc1)C(=O)O | 218 | 

Source: ChEMBL document CHEMBL4219135, “Discovery of Hydrolysis-Resistant Isoindoline N-Acyl Amino Acid Analogues that Stimulate Mitochondrial Respiration” (J Med Chem, 2018)
